What was measured:
[1] = target: T1, Amine oxidase [flavin-containing] A (Homo sapiens, UniProt P21397); assay: (§1) Inhibition of recombinant human MAO-A expressed in baculovirus infected BTI insect cells using tyramine as substrate pretreated for 30 mins followed by substrate addition incubated for 30 mins measured at 5 mins interval by horse-radish peroxidase/amplex red-based fluorometric method
T1 sequence (P21397 whole entry): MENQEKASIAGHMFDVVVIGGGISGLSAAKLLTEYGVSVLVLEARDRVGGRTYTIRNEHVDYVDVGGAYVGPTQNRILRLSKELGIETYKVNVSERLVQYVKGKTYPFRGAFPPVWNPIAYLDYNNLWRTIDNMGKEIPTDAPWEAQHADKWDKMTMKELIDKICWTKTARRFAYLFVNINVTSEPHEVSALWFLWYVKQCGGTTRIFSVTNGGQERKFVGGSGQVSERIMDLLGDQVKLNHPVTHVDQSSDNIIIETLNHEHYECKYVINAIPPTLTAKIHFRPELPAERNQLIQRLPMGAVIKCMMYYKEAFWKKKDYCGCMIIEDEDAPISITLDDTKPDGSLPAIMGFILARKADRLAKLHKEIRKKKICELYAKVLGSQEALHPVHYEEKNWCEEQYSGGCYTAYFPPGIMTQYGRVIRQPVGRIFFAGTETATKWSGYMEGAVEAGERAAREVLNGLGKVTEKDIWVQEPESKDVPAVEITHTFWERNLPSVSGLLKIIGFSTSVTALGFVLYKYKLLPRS
Method in brief: (§2)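 Recombinant hMAO-A (0.5 U/mL stock) or hMAO-B (0.64 U/mL stock) in phosphate buffer, preincubated with inhibitor (solutions 10^-3 to 10^-9 M in 2% DMSO) for 30 min at 37°C. Background-subtracted against DMSO control; quadruplicate.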

[2] = target: T1, Amine oxidase [flavin-containing] A; assay: as §1, with “cells at 10^-4 to 10^-3 uM” for “cells”, “method relative to control” for “method”; conditions: 0.5 h
Method in brief: as §2, with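 “37°C. Working solution (HRP, Amplex Red, tyramine) then added for 30 min at 37°C, with fluorescence (Ex/Em 535/587 nm) read every 5 min.” for “37°C.”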

[3] = target: T2, Amine oxidase [flavin-containing] B (Homo sapiens, UniProt P27338); assay: (§3) Inhibition of recombinant human MAO-B expressed in baculovirus infected BTI insect cells using tyramine as substrate pretreated for 30 mins followed by substrate addition incubated for 30 mins measured at 5 mins interval by horse-radish peroxidase/amplex red-based fluorometric method; type: cell-based
T2 sequence (P27338 whole entry): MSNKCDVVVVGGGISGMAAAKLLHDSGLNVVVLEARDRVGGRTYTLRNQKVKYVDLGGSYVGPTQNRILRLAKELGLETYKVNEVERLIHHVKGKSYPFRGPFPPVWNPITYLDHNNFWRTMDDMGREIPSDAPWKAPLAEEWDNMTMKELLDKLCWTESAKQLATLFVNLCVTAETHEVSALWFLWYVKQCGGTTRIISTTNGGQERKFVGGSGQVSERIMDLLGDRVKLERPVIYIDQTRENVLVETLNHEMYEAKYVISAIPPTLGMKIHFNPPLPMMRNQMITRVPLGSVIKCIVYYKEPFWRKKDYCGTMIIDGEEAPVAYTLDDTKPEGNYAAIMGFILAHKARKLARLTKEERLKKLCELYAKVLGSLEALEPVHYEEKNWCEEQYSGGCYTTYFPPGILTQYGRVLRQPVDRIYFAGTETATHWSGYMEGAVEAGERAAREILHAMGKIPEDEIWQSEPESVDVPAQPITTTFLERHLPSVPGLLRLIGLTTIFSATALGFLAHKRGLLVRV

Homo sapiens = species: Homo sapiens; assay: Selectivity index, ratio of IC50 for recombinant human MAO-A expressed in baculovirus infected BTI insect cells to IC50 for recombinant human MAO-B expressed in baculovirus infected BTI insect cells
Method in brief: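 Selectivity index calculated as IC50(MAO-A)/IC50(MAO-B), with both IC50 values from the fluorometric tyramine/HRP/Amplex Red inhibition assay.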

[4] = target: T2, Amine oxidase [flavin-containing] B; assay: as §3, with “cells at 10^-4 to 10^-3 uM” for “cells”; conditions: 0.5 h
Method in brief: as §2, with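 “37°C. Working solution (HRP, Amplex Red, tyramine) then added for 30 min at 37°C, with fluorescence (Ex/Em 535/587 nm) read every 5 min.” for “37°C.”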

Row | SMILES | IC50 [1] | inhibition (INH) [2] | IC50 [3] | inhibition (INH) [4] | Ratio IC50 (Homo sapiens)
1 | C#CCn1c(-c2ccc(C(=O)N/N=C/c3ccccc3OC)cc2)nc2ccccc21 | ≥ 1000 µM | Not Active | ≥ 1000 µM | Not Active | –
2 | C#CCn1c(-c2ccc(C(=O)N/N=C/c3cccc(O)c3)cc2)nc2ccccc21 | ≥ 1000 µM | Not Active | ≥ 1000 µM | Not Active | –
3 | C#CCn1c(-c2ccc(C(=O)N/N=C/c3cc(OC)cc(OC)c3)cc2)nc2ccccc21 | ≥ 100 µM | < 50% | 25.2 µM | – | > 3.96
4 | C#CCn1c(-c2ccc(C(=O)N/N=C/c3ccc[nH]3)cc2)nc2ccccc21 | ≥ 1000 µM | Not Active | ≥ 1000 µM | Not Active | –
5 | C#CCn1c(-c2ccc(C(=O)N/N=C/c3ccc(Cl)cc3)cc2)nc2ccccc21 | ≥ 100 µM | < 50% | 10.2 µM | – | > 9.85
6 | C#CCn1c(-c2ccc(C(=O)N/N=C/c3cccs3)cc2)nc2ccccc21 | ≥ 1000 µM | Not Active | ≥ 100 µM | Not Active | –

More lines, main results first:

Row | IC50 [1] | inhibition (INH) [2] | IC50 [3] | inhibition (INH) [4] | SMILES | Ratio IC50 (Homo sapiens)
7 | ≥ 100 µM | < 50% | 12.2 µM | – | C#CCn1c(-c2ccc(C(=O)N/N=C/c3cccn3C)cc2)nc2ccccc21 | > 8.22
8 | ≥ 100 µM | < 50% | 12.6 µM | – | C#CCn1c(-c2ccc(C(=O)N/N=C/c3cccc(OC)c3)cc2)nc2ccccc21 | > 7.93
9 | 27.1 µM | – | 0.881 µM | – | C#CCn1c(-c2ccc(C(=O)N/N=C/c3ccc([N+](=O)[O-])s3)cc2)nc2ccccc21 | 30.7
10 | 53.5 µM | – | 18.5 µM | – | C#CCn1c(-c2ccc(C(=O)N/N=C/c3cccc(OC)c3OC)cc2)nc2ccccc21 | 2.89
11 | 19.6 µM | – | 10.3 µM | – | C#CCn1c(-c2ccc(C(=O)N/N=C/c3cc(O)cc(O)c3)cc2)nc2ccccc21 | 1.9
12 | 2.82 µM | – | 1.97 µM | – | C#CCn1c(-c2ccc(C(=O)N/N=C/c3ccc(O)cc3)cc2)nc2ccccc21 | 1.43
13 | 43.3 µM | – | 1.94 µM | – | C#CCn1c(-c2ccc(C(=O)N/N=C/c3ccc(OC)cc3)cc2)nc2ccccc21 | 22.3
